The text below walks through data of ChEMBL document CHEMBL1128264, “Second-generation leukotriene B4 receptor antagonists related to SC-41930: heterocyclic replacement of the methyl ketone pharmacophore” (J Med Chem, 1995).

Molecules are shown by their SMILES. Bounds are passed on as bounds.

In assay [1] the target is Leukotriene B4 receptor (Homo sapiens, UniProt Q9NPC1+Q15722). Briefly: Inhibition of Leukotriene B4 (LTB4) induced chemotaxis. It counts as functional.
Assay [2] is filed under the species Homo sapiens. The assay can be described thus: Tested for the ability to inhibit Leukotriene B4 (LTB4) induced degranulation. It counts as functional, organism-based. Summed up: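 Human neutrophils (3 × 10⁶ in 1 mL HBSS) pretreated with 5 μg cytochalasin B for 5 min at 37 °C, then with test compound for 7 min, then stimulated with 5 × 10⁻⁸ M LTB₄ for 2 min. MPO in pellet and supernatant read spectrophotometrically (o-dianisidine/peroxide). Release is expressed as percent of total MPO after subtracting basal.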

The target in assay [3] is T1, Leukotriene B4 receptor 1 (Homo sapiens, UniProt Q15722). Briefly: Binding affinity for Leukotriene B4 (LTB4) receptor. Summed up:
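Human blood neutrophils (dextran sedimentation, Ficoll-paque, hypotonic lysis without BSA), 4 × 10⁶ cells with 0.6 nM [³H]LTB₄ ± test compound in 1 mL HBSS, 0 °C for 45 min; 30 μM NDGA present in some assays. Glass-fibre filtration with ice-cold HBSS washes.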

The species named for assay [4] is Homo sapiens. Briefly: Tested for the ability to inhibit Leukotriene B4 (LTB4) induced chemotaxis. Test compound added to upper and lower wells. The class given is functional, organism-based. The gist of the method:
(§1)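 Test compound is placed in both upper and lower wells. After 90 min at 37 °C, migrated cells in the lower well are Coulter-counted. Inhibition is computed after subtracting the HBSS random-migration mean.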

Assay [5] has as its target T1, Leukotriene B4 receptor 1. The assay can be described thus: Binding affinity towards Leukotriene B4 (LTB4) Receptor. Experiment conducted in the absence of NDGA. The gist of the method: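 Human neutrophils isolated with dextran sedimentation, Ficoll-paque and BSA-free hypotonic lysis. 4 × 10⁶ cells incubated with 0.6 nM [³H]LTB₄ ± test compound in 1 mL HBSS at 0 °C for 45 min, no NDGA. Bound ligand separated by glass-fibre filtration. Specific binding is total minus binding not displaced by 0.1 μM unlabeled LTB₄.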

Assay [6] is filed under the species Homo sapiens. The assay can be described thus: Inhibition of fMLP-induced chemotaxis. The class given is functional, organism-based.
The species named for assay [7] is Homo sapiens. The assay can be described thus: Inhibition of fMLP-induced degranulation in the PMN degranulation assay. It counts as functional, organism-based.
The species named for assay [8] is Homo sapiens. Briefly: Tested for the ability to inhibit Leukotriene B4 (LTB4) induced chemotaxis. (Test compound added to upper and lower wells.). It counts as functional, organism-based. The gist of the method: as §1
The test system of assay [9] is Canis lupus familiaris. The assay can be described thus: In vivo activity for oral administration using LTB4-induced canine intradermal chemotaxis assay.
In assay [10] the test system is Cavia porcellus. Briefly: In vivo […] (oral) SCOA-induced colitis activity of the compound. It counts as functional. The gist of the method:
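Guinea pig colitis induced under light anesthesia by a single intrarectal enema of 4% acetic acid. Oral dosing 30 min before induction. Colonic MPO activity measured after 24 h. ED50 is in mg/kg.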

Assay [11] is filed under the species Homo sapiens. Briefly: Inhibition of 12-(R)-hydroxyeicosatetraenoic acid (HETE)-induced chemotaxis. It counts as functional, organism-based.
In assay [12] the test system is Mus musculus. The assay can be described thus: In vivo murine (intracolonic) SCOA-induced colitis activity of the compound. The class given is functional. The gist of the method: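 Mouse colitis induced under light anesthesia by a single intrarectal enema of 3% acetic acid. Test compound given intrarectally 1 h before and 1 h after instillation. Colonic MPO assessed at 24 h. ED50 is in mg/kg.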

Assay [13] concerns Cavia porcellus. Briefly: In vivo activity for topical application using LTB4-induced […] intradermal chemotaxis assay. The class given is functional.
Assay [14] relates to HL-60. The assay can be described thus: Inhibitory activity against LTB4 production in HL60s. To be noted: Homo sapiens. The class given is functional, cell-based.
The species entered for assay [15] is Homo sapiens. Briefly: Potency against LTB4-induced eosinophil chemotaxis. It counts as functional, organism-based.
For assay [16], the system named is Canis lupus familiaris. The assay can be described thus: In vivo activity for intravenous administration using LTB4-induced canine intradermal chemotaxis assay.
For assay [17], the species on record is Homo sapiens. The assay can be described thus: Potency against LTB4 binding to its receptor on eosinophils. The class given is functional, organism-based.
Assay [18] relates to HL-60. The assay can be described thus: Inhibitory activity against PGE-2 production in HL60s. It counts as functional, cell-based. To be noted: Homo sapiens.
Assay [19] concerns Mus musculus. Briefly: In vivo murine epidermal inflammation for topical application. It counts as functional. Summed up: (§2)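 PMA (25 μg) in acetone applied to the dorsal surface of one mouse ear, with vehicle on the other ear. Test compound applied topically with the PMA in acetone. At 18 h, ears were removed and weighed. Edema is weight gain versus the contralateral ear, and MPO was also assayed. ED50 is in mg.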

Assay [20] is filed under the species Homo sapiens. The assay can be described thus: Inhibitory activity against LTB4 production in PMNs. It counts as functional, organism-based.
For assay [21], the species on record is Homo sapiens. Briefly: Inhibitory activity against HETE-induced chemotaxis. It counts as functional, organism-based.
Assay [22] has as its system Mus musculus. The assay can be described thus: Compound measured by topical application using Murine epidermal inflammation assay. It counts as functional. Summed up:
as §2

Assay [23] relates to Cavia porcellus. The assay can be described thus: In vivo activity for intravenous administration using LTB4-induced guinea pig intradermal chemotaxis assay.
For assay [24], the system named is Cavia porcellus. The assay can be described thus: In vivo activity for oral administration using LTB4-induced guinea pig intradermal chemotaxis assay.
Assay [25] has as its system Cavia porcellus. The assay can be described thus: In vivo guinea pig (oral) SCOA-induced colitis activity of the compound.
The species named for assay [26] is Homo sapiens. The assay can be described thus: Tested for the ability to inhibit Leukotriene B4 (LTB4) induced chemotaxis. (Test compound added to upper and lower wells). The class given is functional, organism-based. The gist of the method:
as §1

T1 sequence (Q15722 whole entry): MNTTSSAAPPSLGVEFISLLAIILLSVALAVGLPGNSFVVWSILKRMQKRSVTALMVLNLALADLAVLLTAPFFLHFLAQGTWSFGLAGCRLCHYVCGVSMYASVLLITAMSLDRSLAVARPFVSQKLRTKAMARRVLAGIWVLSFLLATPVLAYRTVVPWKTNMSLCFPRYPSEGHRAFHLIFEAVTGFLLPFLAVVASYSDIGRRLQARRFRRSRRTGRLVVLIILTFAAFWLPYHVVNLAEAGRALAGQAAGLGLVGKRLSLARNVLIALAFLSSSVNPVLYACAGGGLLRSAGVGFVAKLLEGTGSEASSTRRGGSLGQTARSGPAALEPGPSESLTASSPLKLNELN

The IC50 is the midpoint of a concentration-inhibition curve. Read a high IC50 as lower potency. Consider `CCCc1c(OCCCOc2ccc(C(N)=O)c(OC)c2CCC)ccc2c1OC(C(=O)O)CC2` (stereo not given), for which the IC50 in assay [1] was found to be 350 nM; in [2] (Homo sapiens) it was 920 nM; in assay [3], 140 nM.
`CCCc1c(OCCCOc2ccc(-c3cocn3)c(OC)c2CCC)ccc2c1OC(C(=O)O)CC2` (stereo not given): the results for the IC50 in assay [1], in assay [2] (Homo sapiens) and in assay [3] were 430 nM, 230 nM and 100 nM, respectively.
For `CCCc1c(OCCCOc2ccc(-c3cscn3)c(OC)c2CCC)ccc2c1OC(C(=O)O)CC2` (stereo not given), in that order: 287 nM, 90 nM and 93 nM.
For `CCCc1c(OCCCOc2ccc(-c3csc(N)n3)c(OC)c2CCC)ccc2c1OC(C(=O)O)CC2` (stereo not given), the results for the concentration for half-maximal inhibition (IC50) in [1] and in [3] were 1500 nM and 320 nM, respectively.
For `CCCc1c(OCCCOc2ccc(-c3csc(SCc4ccccc4)n3)c(OC)c2CCC)ccc2c1OC(C(=O)O)CC2` (stereo not given), the concentration for half-maximal inhibition (IC50) in assay [1] was greater than 10000 nM; in assay [3], 5800 nM.
For `CCCc1c(OCCCOc2ccc(-c3coc(C)n3)c(OC)c2CCC)ccc2c1OC(C(=O)O)CC2` (stereo not given), in that order: greater than 10000 nM and 1100 nM.
For `CCCc1c(OCCCOc2ccc(-c3cc[nH]n3)c(OC)c2CCC)ccc2c1OC(C(=O)O)CC2` (stereo not given), in that order: 1200 nM and 610 nM.
Consider `CCCc1c(OCCCOc2ccc(-c3csc(S)n3)c(OC)c2CCC)ccc2c1OC(C(=O)O)CC2` (stereo not given), for which the concentration for half-maximal inhibition (IC50) amounted to 520 nM in assay [1], 1200 nM in [2] (Homo sapiens) and 890 nM in assay [3].
Consider `CCCc1c(OCCCOc2ccc(-c3csc(OC)n3)c(OC)c2CCC)ccc2c1OC(C(=O)O)CC2` (stereo not given), for which the values for the IC50 in assay [1] and in assay [3] were greater than 10000 nM and 1150 nM, respectively.
For `CCCc1c(OCCCOc2ccc(-c3csc(SC)n3)c(OC)c2CCC)ccc2c1OC(C(=O)O)CC2` (stereo not given), in that order: 18600 nM and 2800 nM.
Regarding `CCCc1c(OCCCOc2ccc(-c3cscn3)c(OC)c2CC2CC2)ccc2c1OC(CCC(=O)O)CC2` (stereo not given), the IC50 in assay [4] turned out to be 49 nM; in [2] (Homo sapiens) it was 7 nM; in assay [5], 12.3 nM.
As to `CCCc1c(OCCCOc2ccc(-c3ccno3)c(OC)c2CCC)ccc2c1OC(C(=O)O)CC2` (stereo not given), the concentration for half-maximal inhibition (IC50) in assay [1] is 1600 nM; in [3] it was 770 nM.
Turning to `CCCc1c(OCCCOc2ccc(-c3c[nH]cn3)c(OC)c2CCC)ccc2c1OC(C(=O)O)CC2` (stereo not given), the half-maximal inhibitory concentration (IC50) in assay [1] is 1200 nM; in [3], 520 nM.
For the molecule `CCCc1c(OCCCOc2ccc(-c3c[nH]nn3)c(OC)c2CCC)ccc2c1OC(C(=O)O)CC2` (stereo not given), the IC50 stood at 88 nM in assay [4], 130 nM in assay [2] (Homo sapiens) and 5.2 nM in assay [5].
As for `C=CCc1c(OCCCOc2ccc3c(c2CCC)OC(C(=O)O)CC3)ccc(-c2cscn2)c1OC` (stereo not given), the IC50 turned out to be 110 nM in assay [1], 23 nM in [2] (Homo sapiens) and 25 nM in assay [3].
Consider `CCCc1c(OCCCOc2ccc(-c3c[nH]c(SCc4ccccc4)n3)c(OC)c2CCC)ccc2c1OC(C(=O)O)CC2` (stereo not given), for which the IC50 turned out to be 430 nM in assay [4] and 750 nM in assay [5].
For the molecule `CCCc1c(OCCCOc2ccc(-c3cscn3)c(OC)c2CC2CC2)cccc1OCC(=O)O`, the figures for the IC50 in assay [4], in assay [2] (Homo sapiens) and in [5] were 360 nM, 220 nM and 15.5 nM, respectively.
Take `CCCc1c(OCCCOc2ccc(-c3cscn3)c(OC)c2CCC)ccc2c1OC(CCC(=O)O)CC2` (stereo not given): the IC50 in assay [1] worked out at 1540 nM; in assay [2] (Homo sapiens), 70 nM; in assay [3] it was 26 nM.
With `CCCc1c(OCCCOc2ccc(-c3cscn3)c(OC)c2CC2CC2)ccc2c1OC(C(=O)O)CC2` (racemic), the IC50 in [6] came to 1410 nM; in assay [7], 5900 nM; in assay [8] (Homo sapiens), 67 nM; in assay [11], 106 nM; in assay [2] (Homo sapiens), 48 nM. The ED50 turned out to be 0.2 mg/kg in assay [9]; 2.3 mg/kg in assay [10]; 7.1 mg/kg in assay [12] (Mus musculus, read-out: ED50); 18 ng in assay [13].
Consider `CCCc1c(OCCCOc2ccc(-c3cscn3)c(OC)c2CC2CC2)ccc2c1OC(C(=O)O)CC2` (stereo in doubt; 35), for which the IC50 in assay [14] is 660 nM; in assay [8], 89 nM; in assay [15] it was 9 nM; in assay [2], 57 nM; in assay [17], 2.6 nM; in [18], 928 nM. In addition, the IC50 amounted to 520 nM in assay [20] and 106 nM in assay [21]. Besides, the ED50 in [9] was determined as 0.74 mg/kg; in assay [10], 3.4 mg/kg; in [16], 0.02 mg/kg; in [12] it was 12 mg/kg; in assay [19] it was 0.8 mg; in assay [13], 70 ng.
`CCCc1c(OCCCOc2ccc(-c3cscn3)c(OC)c2CC2CC2)ccc2c1OC(C(=O)O)CC2` (stereo in doubt; -/-35): the ED50 in assay [10] amounted to 5.9 mg/kg; in assay [22] it was 0.98 mg; in assay [12], 11.7 mg/kg; in assay [13], 98 ng. Also, inhibition in [2] was half-maximal at 79 nM (IC50).
With `CCCc1c(OCCCOc2ccc(C(C)=O)c(OC)c2CCC)ccc2c1OC(C(=O)O)CC2` (stereo not given) [SC-41390], the ED50 in assay [23] is 0.5 mg/kg; in assay [24], 1.7 mg/kg; in assay [25], 20 mg/kg; in assay [12] (Mus musculus, read-out: ED50), 28 mg/kg; in assay [13], 340 ng. In addition, the IC50 came to 920 nM in assay [2] (Homo sapiens) and 832 nM in assay [26].
